# Bioassay records as filed in PubChem.
# GRIN3A LBD mod = modulators (binders) of human NR3A ligand-binding domain; AID 1259313; Tm shift relative to glycine control, % at 25 µM; hit rate 2.5% among 340,000; NR3A LBD differential scanning fluorimetry, Tm shift; 0% = protein alone, 100% = glycine-bound protein;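 active means melting temperature shift of at least 10% of the positive control shift, at one fixed dose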
# MPTP block = permeability transition pore inhibition; inhibition, % at 10 µM; hit rate 1.4% among 360,000; isolated mouse mitochondria, Ca2+ swelling absorbance, 30 min; AID 602449;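 active means inhibition of 50% or more, scaled per plate between neutral and stimulator controls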;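 further: 0% = DMSO wells given calcium and 100% = 1 mM EGTA wells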
# XBP1 UPR activ = activators of adaptive arm of unfolded protein response (XBP1) | hit rate 0.33% among 330,000 | CHO-XBP1 luciferase reporter, IRE1-XBP1 UPR activation, luminescence; percent of tunicamycin response, DMSO as zero | AID 463104 | activation, % at 20 µM;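 active means versus positive control, 20 µM dose yields 30% or more activation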;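 further: 100% = tunicamycin at 10 µg/mL and 0% = DMSO only wells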
#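 Material: CHO-XBP1 cells stably carrying IRE1-XBP1-driven luciferase reporter | Medium: F12 with 10% serum | Compound dosing: 20 µM single concentration, DMSO 1% | Incubation: Overnight seeding at 37 °C, 6 h compound treatment at 37 °C | Detection: Steady-Glo luminescence read | Read-out basis: % activation of reporter signal versus tunicamycin and DMSO controls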
# CHOP UPR activ = apoptotic UPR (CHOP) activation; hit rate 0.34% among 330,000; CHO-CHOP luciferase reporter, luminescence; percent of tunicamycin response over DMSO baseline; activation, % at 10 µM;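 active means at 10 µM dose, activation of 40% or more, normalized to positive control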;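 further: 100% = tunicamycin at 10 µg/mL and 0% = DMSO alone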
#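 Evaluation: % reporter activation, DMSO baseline versus tunicamycin full activation; System: CHO-CHOP luciferase reporter cell line; Input: 500 cells/well; Incubation: 6 h compound treatment, 37 °C; Measured by: Steady-Glo luciferase luminescence; Dosing: one dose, 10 µM in 0.5% DMSO; Buffer or medium: F12 medium, 10% FBS; Benchmarks: positive tunicamycin 10 µg/mL, negative DMSO alone.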
# aDG glyco up = increases alpha dystroglycan glycosylation. Pro5-aDG cells, alpha-DG glycosylation AlphaScreen (IIH6); 0% Pro5, 100% B10-LARGE cell signal. activation, % at 10 µM. hit rate 0.22% among 360,000. AID 624168;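 active means activation of at least 8% versus controls, or a plate z-score of at least 8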;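 further: Pro5 are CHO cells carrying HIG-tagged alpha-DG that lacks glycosylation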
# CHOP inh = blocks CHOP induction under ER stress. CHO-K1 CHOP-promoter luciferase, tunicamycin-induced, 15-18 h. inhibition, % at 10 µM. hit rate 3.8% among 220,000;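 active means compounds that reduced the stress-induced luciferase reporter signal by more than about 70% of percent inhibition, limit read from the data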;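 further: 0% = tunicamycin plus vehicle and 100% = wells without tunicamycin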
# Numbers without * were called inactive; . = no result shown. Sampled rows, rich in hits. Any-hit rate of the full collection: about 5.6%.
SMILES,GRIN3A LBD mod,MPTP block,XBP1 UPR activ,CHOP UPR activ,aDG glyco up,CHOP inh
CSc1nc2ccccc2cc1/C=C(\C#N)c1ccccc1,18.7*,-2.6,-1.1,-0.6,-0.4,39.3
COc1cc(/C=N/NC(=O)c2ccc(N(C)S(=O)(=O)c3ccccc3)cc2)cc(OC)c1OC,-2.4,1.6,-4.7,-2.3,-0.5,18.2
CC(=O)Nc1ccc2c(c1Br)Cc1ccccc1-2,6.4,-0.5,.,.,-0.1,.
CCOC(=O)C1(C)CCCCCN1C(=O)c1ccc(C(=O)OC)cc1 (centres undefined),.,1.2,.,.,0.0,.
COc1cc(/C=C/C(=O)Nc2nnc(CC(C)(C)C)s2)cc(OC)c1OC,8.7,5.0,-0.9,1.4,0.0,90.2*
O=C(NCCc1c[nH]c2ccccc12)c1ccc2nc[nH]c2c1,27.0*,0.1,2.3,3.8,-0.1,.
O=C(Cc1c(F)cccc1Cl)NCC(=O)OCc1ccccc1,2.2,0.7,-5.5,-1.2,-0.1,.
CCCCOC(=O)c1ccc(NC(=O)C(=O)NCCN(C)C)cc1,-3.8,-3.5,1.3,1.2,0.0,-0.8
Cc1ccc(C(=O)NC(Cc2cccc(F)c2)C(=O)O)cc1 (centres undefined),-2.0,0.2,0.3,24.7,0.2,.
Cc1ccc(-n2[nH]c(C)c(/C=N/NC(=O)c3ccc(O)cc3O)c2=O)cc1,13.3*,0.5,1.5,0.6,-0.3,.
COc1cccc(NC(=S)N2CCN(S(C)(=O)=O)CC2)c1,-2.3,0.3,0.3,-2.0,-0.1,.
O=C1SC(SCc2ccccc2Cl)=N/C1=C\c1ccc(C(=O)O)cc1,1.1,-2.5,9.0,1.1,0.1,82.0*
Cc1ccc(-c2noc(CCCc3ccccc3)n2)cc1,8.7,1.2,0.5,2.5,0.0,23.7
CCC/C(=C1/c2ccccc2C(=O)N1c1ccccc1)c1ccc2[nH]ccc2c1,13.3*,4.3,4.7,2.0,0.0,.
CCCCC(=O)OCC(=O)Nc1ccc(C)c(F)c1,-0.6,-1.1,-0.1,1.0,0.2,34.0
Cn1c(=O)c([N+](=O)[O-])c(-n2cnc3ccccc32)c2ccccc21,2.9,4.3,7.7,21.2,0.0,73.7*
CCOC(=O)c1c(NC(=O)COC(=O)C2CC2C)sc(C)c1C (centres undefined),1.1,0.0,0.7,1.1,0.5,70.2*
Cc1ccccc1/C=c1\s/c(=C\C(=O)C(C)(C)C)[nH]c1=O,-8.0,3.3,0.2,0.6,0.1,81.8*
Cc1cccc(N(C)S(=O)(=O)c2cccc3nsnc23)c1,0.5,0.4,-1.6,0.3,-0.1,94.1*
CCCOc1ccc2cc(-c3ccccn3)c(=O)oc2c1,-1.4,2.4,-6.5,-9.3,0.1,70.7*
CN(Cc1nccn1C)C(=O)c1cc(COc2cccc(C(F)(F)F)c2)on1,-3.1,-1.0,0.7,5.2,-0.3,.
CCOc1cc(/C=N/NC(=O)COc2ccc(Cl)cc2)ccc1OS(=O)(=O)c1ccccc1,6.3,16.4,1.6,1.9,0.8,81.0*
COc1ccc(S(=O)(=O)N(CCCN2CCOCC2)Cc2cccc(OC)c2OC)cc1,2.2,-7.1,-0.4,-0.6,0.0,1.9
Cc1ccc(S(=O)(=O)NCc2cccnc2)cc1C(=O)NC1CCCCC1,3.5,1.0,-4.2,-1.7,0.1,.
CNc1cc(-c2cccc(N(C)C)c2)ncn1,.,-0.7,.,.,-0.4,.
COC(=O)CCCC(=O)NCC1(N(C)Cc2ccccc2)Cc2ccccc2C1,1.4,-0.2,-6.2,-1.3,0.0,.
COc1ccc(NC(=O)COc2ccccc2Cc2ccccc2)cc1S(=O)(=O)N1CCOCC1,-4.7,-0.2,1.2,0.8,1.1,.
C=CCn1c(Cc2nc3ccc(Cl)cc3[nH]2)n[nH]c1=S,-3.2,-1.5,0.9,1.1,-0.1,81.5*
Clc1ccc(Cl)c(-c2nc(-c3ccncc3)no2)c1,0.7,4.3,6.8,4.4,0.0,.
COc1ccc(-n2nc(C(=O)NCC(=O)NCCN(C)C)c3ccccc3c2=O)c(OC)c1,-1.8,0.0,-8.5,0.0,0.0,.
